Measured values taken from ChEMBL document CHEMBL3272265, “Interferon inducing activities of derivatives of 1,3-dimethyl-4-(3-dimethylaminopropylamino)-1H-pyrazolo(3,4-b)quinoline and related compounds” (J Med Chem, 1976).
The source made the active and inactive calls. The calls are words filed in the database; no cut-off is given here.

How the values were obtained:
Mus musculus [1] = assay: Induction of interferon level in CD-1 mouse serum at 100 mg/kg, ip after 18 to 20 hrs by vesicular stomatitis virus plaque reduction assay; assay type: functional, organism-based; design: dose 100 mg/kg
Procedure, shortened: (§1)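 Dosing was oral or ip in 15-g female CD-1 mice, at least three per dose level, with compound in sterile distilled water as a solution or suspension. Pooled sera were collected 18–20 hr after dosing. Interferon units/ml were quantified by a plaque reduction assay on mouse L cells with vesicular stomatitis virus challenge, run against an NIAID reference mouse interferon standard.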

Mus musculus [2] = assay: Toxicity in CD-1 mouse at 300 mg/kg, ip; assay type: organism-based; design: dose 300 mg/kg, route intraperitoneal; settings: in vivo
Mus musculus [3] = assay: Induction of interferon level in CD-1 mouse serum at 300 mg/kg, ip after 18 to 20 hrs by vesicular stomatitis virus plaque reduction assay; assay type: functional, organism-based; design: dose 300 mg/kg; procedure, shortened: as §1
Mus musculus [4] = assay: Induction of interferon level in CD-1 mouse serum at 400 mg/kg, po after 18 to 20 hrs by vesicular stomatitis virus plaque reduction assay; assay type: functional, organism-based; design: dose 400 mg/kg; procedure, shortened: as §1
Mus musculus [5] = assay: Induction of interferon level >= 32 units/mL in po dosed CD-1 mouse serum after 18 to 20 hrs by vesicular stomatitis virus plaque reduction assay; assay type: functional; settings: CD-1, Serum, read-out: MED
Procedure, shortened: (§2)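 Female CD-1 mice (15 g; at least three per dose) received compound dissolved or suspended in sterile distilled water, orally or ip. They were bled 18–20 hr later and sera pooled. Interferon was titrated by plaque reduction in mouse L cells challenged with vesicular stomatitis virus, with an NIAID reference mouse interferon standard. MED was the lowest dose giving ≥32 units/ml. Top doses were 400 mg/kg po and 300 mg/kg ip.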

Mus musculus [6] = assay: Induction of interferon level in CD-1 mouse serum at 9 mg/kg, ip after 18 to 20 hrs by vesicular stomatitis virus plaque reduction assay; assay type: functional, organism-based; design: dose 9 mg/kg; procedure, shortened: as §1
Mus musculus [7] = assay: Induction of interferon level in CD-1 mouse serum at 17 mg/kg, ip after 18 to 20 hrs by vesicular stomatitis virus plaque reduction assay; assay type: functional, organism-based; design: dose 17 mg/kg; procedure, shortened: as §1
Mus musculus [8] = assay: Induction of interferon level in CD-1 mouse serum at 100 mg/kg, po after 18 to 20 hrs by vesicular stomatitis virus plaque reduction assay; assay type: functional, organism-based; design: dose 100 mg/kg; procedure, shortened: as §1
Mus musculus [9] = assay: Induction of interferon level in CD-1 mouse serum at 50 mg/kg, ip after 18 to 20 hrs by vesicular stomatitis virus plaque reduction assay; assay type: functional, organism-based; design: dose 50 mg/kg; procedure, shortened: as §1
Mus musculus [10] = assay: Induction of interferon level >= 32 units/mL in ip dosed CD-1 mouse serum after 18 to 20 hrs by vesicular stomatitis virus plaque reduction assay; assay type: functional; settings: CD-1, Serum, read-out: MED; procedure, shortened: as §2
Mus musculus [11] = assay: Toxicity in CD-1 mouse at 400 mg/kg, po; assay type: organism-based; design: dose 400 mg/kg, route oral; settings: in vivo
Mus musculus [12] = assay: Induction of interferon level in CD-1 mouse serum at 200 mg/kg, po after 18 to 20 hrs by vesicular stomatitis virus plaque reduction assay; assay type: functional, organism-based; design: dose 200 mg/kg; procedure, shortened: as §1
Mus musculus [13] = assay: Acute toxicity in CD-1 mouse at 250 mg/kg, ip; assay type: organism-based; design: dose 250 mg/kg, route intraperitoneal; settings: in vivo
Mus musculus [14] = assay: Acute toxicity in CD-1 mouse at 1600 mg/kg, po; assay type: organism-based; design: dose 1600 mg/kg, route oral; settings: in vivo
Mus musculus [15] = species on record: Mus musculus; assay: Acute toxicity in CD-1 mouse; assay type: organism-based; settings: in vivo

Row | Compound | Activity (Mus musculus [1]) | Activity (Mus musculus [2]) | minimal effective dose (Mus musculus [5]) [mg/kg] | also measured
1 | Cc1nn(CCCN(C)C)c2nc3ccccc3cc12.Cl | inactive | Toxic | – | –
2 | COC(=O)Cn1nc(C)c2c(NCCCN(C)C)c3ccccc3nc21.Cl | inactive | Toxic | – | –
3 | Cc1cccc2c(NCCCN(C)C)c3c(C)nn(C)c3nc12.Cl | inactive | Toxic | – | –
4 | CCn1nc(C)c2c(NCCCN(C)C)c3ccccc3nc21.Cl | inactive | Toxic | – | Activity (Mus musculus [3]): inactive; Activity (Mus musculus [4]): inactive
5 | CCc1ccc2nc3c(c(C)nn3C)c(NCCCN(C)C)c2c1.Cl | inactive | Toxic | 200 | –
6 | Cc1nn(C)c2nc3ccccc3c(NCCc3ccncc3)c12.Cl | – | Toxic | – | Activity (Mus musculus [6]): inactive; Activity (Mus musculus [7]): inactive
7 | Cc1nn(C)c2nc3ccccc3c(NCCC3CCCN3C)c12.Cl (centres undefined) | inactive | Toxic | – | –
8 | CCOC(=O)c1cnc2c(c(C)nn2C)c1NCCCN(C)C | – | – | – | Activity (Mus musculus [8]): inactive
9 | Cc1nn(C)c2nc3ccccc3c(N3CCC(CCN(C)C)CC3)c12.Cl | – | Toxic | – | Activity (Mus musculus [9]): inactive
10 | CCc1ccc2c(NCCCN(C)C)c3c(C)nn(C)c3nc2c1.Cl | inactive | Toxic | 200 | –
11 | Cc1nn(Cc2ccccc2)c2nc3ccccc3c(NCCCN(C)C)c12.Cl | inactive | Toxic | – | –
12 | Cc1nn(C)c2nc3ccccc3c(OCCCN(C)C)c12.Cl | – | Toxic | – | Activity (Mus musculus [9]): inactive
13 | Cc1nn(CCNCCCN(C)C)c2nc3ccccc3c(NCCCN(C)C)c12.Cl | – | Toxic | – | Activity (Mus musculus [6]): inactive
14 | Cc1nn(C)c2nc3cc(Cl)ccc3c(NCCCN(C)C)c12.Cl | – | – | ≥ 100 | minimal effective dose (Mus musculus [10]): ≥ 100 mg/kg
15 | Cc1nn(C)c2nc3ccc([N+](=O)[O-])cc3c(NCCCN(C)C)c12.Cl | inactive | Toxic | – | –
16 | COc1cc2nc3c(c(C)nn3C)c(NCCCN(C)C)c2c(OC)c1OC.Cl | – | – | – | Activity (Mus musculus [11]): Toxic; Activity (Mus musculus [12]): inactive
17 | COc1ccc(Cl)c2c(NCCCN(C)C)c3c(C)nn(C)c3nc12.Cl | – | – | – | Activity (Mus musculus [11]): Toxic; Activity (Mus musculus [8]): inactive
18 | Cc1nn(C(C)C)c2nc3ccccc3c(NCCCN(C)C)c12.Cl | – | Toxic | – | Activity (Mus musculus [9]): inactive
19 | CN(C)CCCNc1c2ccccc2nc2ccccc12.Cl | – | – | – | minimal effective dose (Mus musculus [10]): ≥ 300 mg/kg; Activity (Mus musculus [4]): inactive
20 | Cc1nn(CC(F)(F)F)c2nc3ccccc3c(NCCCN(C)C)c12.Cl | inactive | Toxic | – | –
21 | Cc1nn(C)c2nc3cc(C(F)(F)F)ccc3c(NCCCN(C)C)c12.Cl | inactive | Toxic | – | –
22 | Cc1nn(C)c2nc3ccccc3c(NCCCN3CCOCC3)c12.Cl | – | – | – | minimal effective dose (Mus musculus [10]): 300 mg/kg; Activity (Mus musculus [4]): inactive
23 | CCc1nn(C)c2nc3ccccc3c(NCCCN(C)C)c12.Cl | inactive | Toxic | 200 | –
24 | Cc1nn(C)c2nc3ccccc3c(NCCCN(C)C)c12.Cl | – | – | 200 | Activity (Mus musculus [13]): Toxic; minimal effective dose (Mus musculus [10]): 100 mg/kg; Activity (Mus musculus [14]): Toxic
25 | Cc1nn(C)c2nc3ccccc3c(SCCCN(C)C)c12.Cl | – | Toxic | – | Activity (Mus musculus [12]): inactive; Activity (Mus musculus [9]): inactive
26 | Cc1nn(C)c2nc3ccc(Cl)cc3c(NCCCN(C)C)c12.Cl | inactive | Toxic | – | –

Row | Compound | Activity (Mus musculus [1]) | Activity (Mus musculus [2]) | minimal effective dose (Mus musculus [5]) [mg/kg] | also measured
27 | Cc1cc2nc3c(c(C)nn3C)c(NCCCN(C)C)c2cc1C.Cl | – | – | 50 | minimal effective dose (Mus musculus [10]): 25 mg/kg
28 | Cc1nn(C)c2nc3ccccc3c(NCCN3CCCC3)c12.Cl | inactive | Toxic | – | –
29 | Cc1cccc2nc3c(c(C)nn3C)c(NCCCN(C)C)c12.Cl | inactive | Toxic | – | Activity (Mus musculus [4]): inactive
30 | Cc1nn(C)c2nc3ccccc3c(NCCc3ccccn3)c12.Cl | – | Toxic | – | Activity (Mus musculus [9]): inactive
31 | CCc1n[nH]c2nc3ccccc3c(NCCCN(C)C)c12.Cl | inactive | Toxic | – | –
32 | Cc1nn(C)c2nc3ccc(I)cc3c(NCCCN(C)C)c12.Cl | inactive | Toxic | ≥ 400 | –
33 | CCN(CC)CCCNc1c2ccccc2nc2c1c(C)nn2C.Cl | – | – | 400 | minimal effective dose (Mus musculus [10]): 300 mg/kg
34 | CCCCN(CCCC)CCCNc1c2ccccc2nc2c1c(C)nn2C.Cl | inactive | Toxic | – | –
35 | CCNc1ccc2nc3c(c(C)nn3C)c(NCCCN(C)C)c2c1.Cl | – | – | 50 | minimal effective dose (Mus musculus [10]): 25 mg/kg
36 | Cc1ccc2c(NCCCN(C)C)c3c(C)nn(C)c3nc2c1C.Cl | – | – | 200 | minimal effective dose (Mus musculus [10]): 200 mg/kg
37 | Cc1nn(C)c2nc3ccccc3c(NCc3cccnc3)c12.Cl | inactive | Toxic | – | –
38 | Cc1nn(C)c2nc3cc(CO)ccc3c(NCCCN(C)C)c12.Cl | – | – | 200 | minimal effective dose (Mus musculus [10]): 100 mg/kg
39 | Cc1ccc2c(NCCCN(C)C)c3c(C)nn(C)c3nc2c1.Cl | – | – | 50 | Activity (Mus musculus [15]): Toxic; minimal effective dose (Mus musculus [10]): 50 mg/kg; Activity (Mus musculus [4]): inactive
40 | Cc1nn(CCCN(C)C)c2nc3ccccc3c(NCCCN(C)C)c12.Cl | inactive | Toxic | – | Activity (Mus musculus [4]): inactive
41 | COc1cccc2c(NCCCN(C)C)c3c(C)nn(C)c3nc12.Cl | – | – | 100 | minimal effective dose (Mus musculus [10]): 50 mg/kg
42 | Cc1nn(C)c2nc3ccccc3c(NCCCNC34CC5CC(CC(C5)C3)C4)c12.Cl | – | Toxic | – | Activity (Mus musculus [8]): inactive
43 | Cc1nn(C)c2nc3ccccc3c(NCCCN3CCCCC3)c12.Cl | inactive | Toxic | 200 | –
44 | COc1cccc2nc3c(c(C)nn3C)c(NCCCN(C)C)c12.Cl | – | – | 100 | minimal effective dose (Mus musculus [10]): 100 mg/kg
45 | Cc1nn(C)c2nc3ccccc3c(NCCCCCN(C)C)c12.Cl | – | – | 200 | minimal effective dose (Mus musculus [10]): 150 mg/kg
46 | COc1ccc2nc3c(c(C)nn3C)c(NCCCN(C)C)c2c1.Cl | inactive | Toxic | 200 | –
47 | Cc1nn(CCCN(C)C)c2nc3ccccc3c(Cl)c12.Cl | – | Toxic | – | Activity (Mus musculus [7]): inactive
48 | Cc1nn(C)c2nc3c(c(NCCCN(C)C)c12)CCCC3 | inactive | – | – | Activity (Mus musculus [4]): inactive
49 | Cc1nn(C)c2nc3ccccc3c(NC3CC3)c12.Cl | – | Toxic | – | Activity (Mus musculus [8]): inactive
50 | Cc1nn(C)c2nc3ccccc3c(NCCCN3CCCC3=O)c12.Cl | inactive | Toxic | – | –
51 | CCC1CCC(C)N(CCCNc2c3ccccc3nc3c2c(C)nn3C)C1.Cl (centres undefined) | inactive | Toxic | – | –
52 | Cc1ccc2nc3c(c(C)nn3C)c(NCCCN(C)C)c2c1.Cl | – | – | 50 | minimal effective dose (Mus musculus [10]): 50 mg/kg
